# Results reported in ChEMBL document CHEMBL2331319, “Development of N-Hydroxycinnamamide-Based Histone Deacetylase Inhibitors with Indole-Containing Cap Group” (ACS Med Chem Lett, 2013).
# Active and inactive are the calls of the source. The rule behind the calls is not given here.
# Columns and labels:
# Histone deacetylase = test: Inhibition of HDAC in human HeLa cell nuclear extract using Boc-Lys(acetyl)-AMC as substrate preincubated with enzyme for 5 mins prior to substrate addition measured after 30 mins by fluorescence assay; type: protein assay
# Mus musculus [1] = test: Toxicity in athymic nude mouse xenografted with human U937 cells assessed as spleen injury at 60 mg/kg/day, po administered 10 days after tumor inoculation for 3 weeks; type: organism-based, U-937; set-up: route oral; conditions: in vivo
# Mus musculus [2] = test: Toxicity in athymic nude mouse xenografted with human U937 cells assessed as liver injury at 60 mg/kg/day, po administered 10 days after tumor inoculation for 3 weeks; type: organism-based, U-937; set-up: route oral; conditions: in vivo
# Mus musculus [3] = test: Toxicity in athymic nude mouse xenografted with human U937 cells assessed as body weight loss at 60 mg/kg/day, po administered 10 days after tumor inoculation for 3 weeks; type: organism-based, U-937; set-up: route oral; conditions: in vivo
# U-937 [4] = test: Antitumor activity against human U937 cells xenografted in athymic nude mouse assessed as T/C ratio at 60 mg/kg/day, po administered 10 days after tumor inoculation for 3 weeks; type: functional
# In short: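 U937 cells implanted in nude mice, seven per group; oral dosing with a positive-control group run alongside. Tumour growth was followed as a growth curve, data given as mean ± SD; efficacy was expressed as tumour growth inhibition and relative increment ratio.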
# U-937 [5] = test: Antitumor activity against human U937 cells xenografted in athymic nude mouse assessed as tumor growth inhibition at 60 mg/kg/day, po administered 10 days after tumor inoculation for 3 weeks measured every three days by vernier caliper; type: functional; conditions: read-out: TGI
# In short: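 U937 xenografts in nude mice, seven per group, with oral dosing and a reference agent as positive control. Tumour growth was followed as a growth curve, and the data are given as mean ± SD.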
# HCT-116 = test: Inhibition of human HCT116 cell proliferation after 48 hrs by MTT assay; type: functional, cell-based; conditions: HCT-116, 48 h
# MDA-MB-231 [6] = test: cells; type: functional, cell-based; conditions: Homo sapiens, MDA-MB-231, 48 h
# A549 = test: Inhibition of human A549 cell proliferation after 48 hrs by MTT assay; type: functional, cell-based; conditions: A549, 48 h
# [7] = Inhibition of human ES2 cell proliferation after 48 hrs by MTT assay; type: functional, cell-based; conditions: ES-2, 48 h
# PC-3 = test: Inhibition of human PC3 cell proliferation after 48 hrs by MTT assay; type: functional, cell-based; conditions: PC-3, 48 h
# MDA-MB-231 [8] = test: Increase in histone H4 acetylation in human MDA-MB-231 cells at 1 uM after 3 to 24 hrs by Western blot analysis; type: functional, cell-based
# In short: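 MDA-MB-231 cells were exposed at 1 μM for 3 h and 24 h. Lysates were immunoblotted for acetylated histone H4, with β-actin as the loading control.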
# U-937 [9] = test: Inhibition of human U937 cell proliferation after 48 hrs by MTT assay; type: functional, cell-based; conditions: U-937, 48 h
# U-937 [10] = test: Antitumor activity against human U937 cells xenografted in athymic nude mouse assessed as T/C ratio at 20 mg/kg/day, po administered 10 days after tumor inoculation for 3 weeks; type: functional
# U-937 [11] = test: Antitumor activity against human U937 cells xenografted in athymic nude mouse assessed as tumor growth inhibition at 20 mg/kg/day, po administered 10 days after tumor inoculation for 3 weeks measured every three days by vernier caliper; type: functional; conditions: read-out: TGI
# In short: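 U937 xenografts in nude mice, seven mice per group. Tamibarotene served as the positive control. Growth curves of the implanted tumours were followed over the treatment period and reported as mean ± SD.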
smiles,measurement,setting,value
COc1cc(/C=C/C(=O)NO)ccc1OC[C@H](Cc1c[nH]c2ccccc12)NS(=O)(=O)c1c(C(C)C)cc(C(C)C)cc1C(C)C,IC50,Histone deacetylase,ND(Insoluble)
COc1cc(/C=C/C(=O)NO)ccc1OC[C@H](Cc1c[nH]c2ccccc12)NC(=O)[C@@H](NC(=O)OC(C)(C)C)C(C)C,IC50,Histone deacetylase,0.43 µM
CCCC(CCC)C(=O)N[C@H](COc1ccc(/C=C/C(=O)NO)cc1OC)Cc1c[nH]c2ccccc12,Activity,Mus musculus [1],Non-toxic
same,Activity,Mus musculus [2],Non-toxic
same,Activity,Mus musculus [3],Non-toxic
same,Activity,U-937 [4],42%
same,inhibition in vivo at 60 mg/kg/day,U-937 [5],53%
same,IC50,HCT-116,5.5 µM
same,IC50,MDA-MB-231 [6],3.1 µM
same,IC50,A549,4.4 µM
same,IC50,[7],5.4 µM
same,IC50,PC-3,3.7 µM
same,Activity,MDA-MB-231 [8],Active
same,IC50,U-937 [9],1.8 µM
COc1cc(/C=C/C(=O)NO)ccc1OC[C@H](Cc1c[nH]c2ccccc12)NS(=O)(=O)c1ccc(F)cc1,IC50,Histone deacetylase,1.06 µM
COc1cc(/C=C/C(=O)NO)ccc1OC[C@H](Cc1c[nH]c2ccccc12)NC(=O)[C@@H]1CCCN1C(=O)OC(C)(C)C,IC50,Histone deacetylase,0.43 µM
COc1cc(CCC(=O)NO)ccc1OC[C@H](Cc1c[nH]c2ccccc12)NC(=O)OC(C)(C)C,IC50,Histone deacetylase,2.09 µM
CC1(C)CCC(C)(C)c2cc(NC(=O)c3ccc(C(=O)O)cc3)ccc21 [TAMIBAROTENE],Activity,U-937 [10],85%
same,inhibition in vivo at 20 mg/kg/day,U-937 [11],33%
CC[C@H](C)[C@H](NC(=O)OC(C)(C)C)C(=O)N[C@H](COc1ccc(/C=C/C(=O)NO)cc1OC)Cc1c[nH]c2ccccc12,IC50,Histone deacetylase,0.38 µM
COc1cc(/C=C/C(=O)NO)ccc1OC[C@H](Cc1c[nH]c2ccccc12)NC(=O)[C@H](CCCCNC(=O)OC(C)(C)C)NC(=O)OC(C)(C)C,IC50,Histone deacetylase,1.17 µM
COc1cc(/C=C/C(=O)NO)ccc1OC[C@H](Cc1c[nH]c2ccccc12)NC(=O)[C@@H]1CC2(CN1C(=O)OC(C)(C)C)SCCS2,IC50,Histone deacetylase,0.8 µM
COc1cc(/C=C/C(=O)NO)ccc1OC[C@@H](N)Cc1c[nH]c2ccccc12.Cl,IC50,Histone deacetylase,2.91 µM
COc1cc(/C=C/C(=O)NO)ccc1OC[C@H](Cc1c[nH]c2ccccc12)NC(=O)[C@H](CC(C)C)NC(=O)OC(C)(C)C,IC50,Histone deacetylase,0.57 µM
COc1cc(/C=C/C(=O)NO)ccc1OC[C@H](Cc1c[nH]c2ccccc12)NS(=O)(=O)c1ccc(Cl)cc1,IC50,Histone deacetylase,1.47 µM
COc1cc(/C=C/C(=O)NO)ccc1OC[C@H](Cc1c[nH]c2ccccc12)NC(=O)[C@H](Cc1ccc(O)cc1)NC(=O)OC(C)(C)C,IC50,Histone deacetylase,0.32 µM
COc1cc(/C=C/C(=O)NO)ccc1OC[C@H](Cc1c[nH]c2ccccc12)NC(=O)[C@@H](NC(=O)OC(C)(C)C)[C@@H](C)O,IC50,Histone deacetylase,0.18 µM
same,IC50,HCT-116,2.4 µM
same,IC50,MDA-MB-231 [6],7.2 µM
same,IC50,A549,7 µM
same,IC50,[7],8.9 µM
same,IC50,PC-3,5.4 µM
same,IC50,U-937 [9],2.7 µM
COc1cc(/C=C/C(=O)NO)ccc1OC[C@H](Cc1c[nH]c2ccccc12)NC(=O)[C@H](CO)NC(=O)OC(C)(C)C,IC50,Histone deacetylase,0.14 µM
same,IC50,HCT-116,9.4 µM
same,IC50,MDA-MB-231 [6],11.7 µM
same,IC50,A549,13.5 µM
same,IC50,[7],9.5 µM
same,IC50,PC-3,8.2 µM
same,IC50,U-937 [9],3.9 µM
COc1cc(/C=C/C(=O)NO)ccc1OC[C@H](Cc1c[nH]c2ccccc12)NC(=O)[C@H](Cc1c[nH]c2ccccc12)NC(=O)OC(C)(C)C,IC50,Histone deacetylase,0.49 µM
COc1cc(/C=C/C(=O)NO)ccc1OC[C@H](Cc1c[nH]c2ccccc12)NS(=O)(=O)c1ccc(NC(C)=O)cc1,IC50,Histone deacetylase,0.71 µM
COc1cc(/C=C/C(=O)NO)ccc1OC[C@H](Cc1c[nH]c2ccccc12)NC(=O)[C@H](C)NC(=O)OC(C)(C)C,IC50,Histone deacetylase,0.16 µM
same,IC50,HCT-116,3.8 µM
same,IC50,MDA-MB-231 [6],4.5 µM
same,IC50,A549,4.2 µM
same,IC50,[7],25.1 µM
same,IC50,PC-3,10.4 µM
same,IC50,U-937 [9],2.2 µM
COc1cc(/C=C/C(=O)NO)ccc1OC[C@H](Cc1c[nH]c2ccccc12)NC(=O)C1CCN(C(=O)OC(C)(C)C)CC1,IC50,Histone deacetylase,1.12 µM
COc1cc(/C=C/C(=O)NO)ccc1OC[C@H](Cc1c[nH]c2ccccc12)NC(=O)[C@H](Cc1ccccc1)NC(=O)OC(C)(C)C,IC50,Histone deacetylase,0.62 µM
COc1cc(/C=C/C(=O)NO)ccc1OC[C@H](Cc1c[nH]c2ccccc12)NC(=O)c1ccc(NC(=O)OC(C)(C)C)cc1,IC50,Histone deacetylase,0.73 µM
O=C(CCCCCCC(=O)Nc1ccccc1)NO [VORINOSTAT],IC50,[7],12.7 µM
same,IC50,U-937 [9],2.3 µM
COc1cc(/C=C/C(=O)NO)ccc1OC[C@H](Cc1c[nH]c2ccccc12)NC(=O)[C@H](CCSC)NC(=O)OC(C)(C)C,IC50,Histone deacetylase,0.18 µM
same,IC50,HCT-116,5.9 µM
same,IC50,MDA-MB-231 [6],6.8 µM
same,IC50,A549,1.6 µM
same,IC50,[7],4.4 µM
same,IC50,PC-3,5.8 µM
same,IC50,U-937 [9],2.2 µM
COc1cc(/C=C/C(=O)NO)ccc1OC[C@H](Cc1c[nH]c2ccccc12)NC(=O)CNC(=O)OC(C)(C)C,IC50,Histone deacetylase,0.17 µM
same,IC50,HCT-116,6 µM
same,IC50,MDA-MB-231 [6],7.2 µM
same,IC50,A549,11.8 µM
same,IC50,[7],29.2 µM
same,IC50,PC-3,10.5 µM
same,IC50,U-937 [9],3.1 µM
COc1cc(/C=C/C(=O)NO)ccc1OC[C@H](Cc1c[nH]c2ccccc12)NC(=O)OC(C)(C)C,IC50,Histone deacetylase,0.65 µM
